MC4R antagonist: human MC4R antagonism in cAMP assay. inhibition, % at 6.5 µM. MC4R-expressing cells, MTII-stimulated cAMP, LANCE TR-FRET. P32245. hit rate 0.48% among 360,000;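 active = inhibition above its plate's cutoff, the mean of tested wells on that plate plus 3 SD, cut at about 29% in these data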;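 also: 0% = Melanotan II alone and 100% = Melanotan II plus saturating MCL0020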
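Material: U2OS-MC4R stable cell line | Reagent: Melanotan II challenge after compound preincubation | Doses: One concentration, 6.5 µM nominal | Incubation: 30-min compound preincubation, 1-h Melanotan II challenge, 1-h detection, room temperature | Signal: TR-FRET cAMP assay | Replicates: One well per compound, no replicates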
MC4R ag barr: human MC4R agonism via beta-arrestin | U2OS MC4R beta-arrestin complementation, luminescence; percent of melanotan II response, DMSO zero | activation, % at 8.9 µM | hit rate 0.98% among 360,000 | AID 540308;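 active = activation above a per-plate cutoff, the mean activation of sample wells on that plate plus 3 SD, cut at about 8% in these data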
SMARCA2 activ: SMARCA2 function activation, primary screen; activation, % at 9.1 µM; hit rate 1% among 370,000; MG213 cells, MMTV-luciferase reporter, dexamethasone, overnight; in the data active = activation above about 7.8%;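 also: 0% = vehicle wells and 100% = reference activator wells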
MPTP inh: blocks calcium-induced mitochondrial swelling; isolated mouse mitochondria, Ca2+ swelling absorbance, 30 min; inhibition, % at 10 µM; hit rate 1.4% among 360,000;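 active = inhibition of 50% or more, scaled per plate between neutral and stimulator controls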;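 also: 0% = DMSO wells given calcium and 100% = 1 mM EGTA wells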
ATG4B inh: blocks human ATG4B protease cleavage of LC3 substrate; Q9Y4P1; hit rate 0.51% among 340,000; ATG4B cleavage of LC3-PLA2, NBD-HPC fluorescence, 1 h; inhibition, % at 8.33 µM; AID 504462; in the data active = inhibition above about 40%
Target sequence (Q9Y4P1 whole entry, looked up): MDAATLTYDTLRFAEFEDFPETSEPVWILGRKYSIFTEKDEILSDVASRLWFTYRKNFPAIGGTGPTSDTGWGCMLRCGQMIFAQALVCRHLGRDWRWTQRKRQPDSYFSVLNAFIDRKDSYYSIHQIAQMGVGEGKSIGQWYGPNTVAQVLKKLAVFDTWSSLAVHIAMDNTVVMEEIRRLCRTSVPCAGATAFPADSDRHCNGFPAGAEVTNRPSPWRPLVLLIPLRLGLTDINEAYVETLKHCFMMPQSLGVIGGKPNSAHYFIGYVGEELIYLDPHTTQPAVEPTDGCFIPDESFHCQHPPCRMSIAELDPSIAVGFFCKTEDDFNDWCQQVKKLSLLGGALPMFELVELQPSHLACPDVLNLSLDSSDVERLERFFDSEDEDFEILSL
SMARCA2 conf: confirmation of SMARCA2 (BRM) function activators; hit rate 30% among 3,500; shares compounds with SMARCA2 activ; MG213 cells, MMTV-luciferase with dexamethasone, luminescence, overnight; MG213 cells expressing E1A, Rb sequestered; DMSO wells 0%, reference activator 100%; activation, % at 9.1 µM;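 active = activation above its plate's cutoff, the mean activation of tested wells plus 3 SD, cut at about 7.9% in these data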
GAL4-VP16 Luc: GAL4-VP16 reporter activation counter-screen; hit rate 41% among 3,500; AID 686939; HEK293 GAL4-VP16 pG5luc reporter, luciferase luminescence; scaled: DMSO wells 0%, SAHA wells 100%; activation, % at 9.1 µM; shares compounds with SMARCA2 activ;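 active = activation above the solvent-only control well mean plus 3 SD, averaged across control plates, cut at about 5.2% in these data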
* hit, by the source's call; · = not tested or not shown. Shown are actives, neighbours in structure and some others; about 4.1% of the full set was active somewhere.

SMILES | MC4R antagonist | MC4R ag barr | SMARCA2 activ | MPTP inh | ATG4B inh | SMARCA2 conf | GAL4-VP16 Luc
COc1ccc(-n2c(COc3ccccc3)nnc2SCC(=O)Nc2ccc(OCc3ccccc3)cc2)cc1 | · | · | 6 | · | · | · | ·
CCOC(=O)Cn1nc(NC(=O)c2ccc(C(=O)OC)cc2)cc1C | -7 | 0 | 11* | -1 | -10 | 9.4* | 2
O=C(Nc1nc(-c2ccc(Cl)s2)cs1)c1ccco1 | 10 | -2 | -1 | 1 | 5 | · | ·
c1csc(-c2nc(-c3ccc(-c4ccon4)s3)no2)c1 | -7 | -1 | 8.9* | 3 | -5 | 6 | 9.7*
O=C(c1ccccc1)N1CCC(Oc2cccnc2)CC1 | · | · | 0 | · | · | · | ·
O=C(COC(=O)c1cccnc1Cl)c1ccc2c(c1)OCCO2 | 7 | 1 | 2 | -3 | -42 | · | ·
O=C1C(=Cc2ccco2)CCCC1=Cc1ccco1 | 18 | 0 | 8.1* | 0 | 9 | 16* | 7.2*
CC(=O)Nc1cc2nc3ccccc3oc-2cc1=O | · | · | 0 | · | · | · | ·
COc1cccc(N(C)C(=O)[C@@H](C2CC2)[C@@H](O)c2ccc(Cl)cc2)c1 | · | · | 0 | · | · | · | ·
CN(C(=O)c1ccco1)c1nc(-c2ccc(F)cc2)cs1 | 3 | 2 | 9.3* | 4 | -1 | 8.0* | 7.6*
O=C(CCn1c(=O)sc2ccccc21)Nc1nccs1 | 3 | -1 | 8.3* | 0 | -9 | 4 | 7.7*
COc1ccc2nc(Nc3nc(C)c(C(C)=O)s3)sc2c1 | 5 | -3 | 9.7* | 9 | -23 | -12 | 14*
CCCn1c(C)cc(C(=O)Cn2nnc3ccccc3c2=O)c1C | -4 | -2 | 9.1* | -2 | -2 | 10* | 7.3*
O=C(/C=C/c1ccccc1)Nc1ccc(CN2CCOCC2)cc1 | 3 | -1 | -2 | 1 | -13 | · | ·
COc1ccc(/C=C/S(=O)(=O)NCc2ccc(F)cc2)c(CNC(=O)OC(C)(C)C)c1 | · | · | -5 | · | · | · | ·
O=C(COC(=O)c1ccccc1Br)NCCC1=CCCCC1 | 10 | 0 | 7 | 3 | 1 | · | ·
CNCc1cc(Br)c(OCC(=O)Nc2ccccc2OC)c(OC)c1 | 1 | -1 | -4 | 2 | -3 | · | ·
Cc1ccc(C(C2=C(O)CC(C)(C)CC2=O)C2C(=O)CC(C)(C)CC2=O)s1 (stereo unspecified) | 13 | -1 | -2 | 2 | 8 | · | ·
O=C(c1cc2cc(F)ccc2[nH]1)N1CCc2ccccc21 | 20 | 0 | 10* | 2 | 6 | 8 | 9.3*
CC(=O)Nc1ncc(N=Nc2cccc(C(F)(F)F)c2)s1 | -1 | -1 | 1 | 0 | -6 | · | ·
CN[C@H]1C[C@H]2c3[nH]c4c(-c5ccccc5)cccc4c3CCN2C[C@H]1[C@H](C)O | · | · | 3 | · | · | · | ·
O=C(NCCc1ccc(F)cc1)c1cc2ccccn2n1 | · | · | 16* | · | · | 4 | 7.3*
COc1cccc(CNC(=O)[C@H]2CCCN2C(=O)[C@H]2CCCN2C(=O)c2c(F)cccc2F)c1 | · | · | -2 | · | · | · | ·
COC(=O)Cc1nnn2c1CC(OC)c1ccccc1-2 (stereo unspecified) | · | · | 3 | · | · | · | ·
COc1ccc(-c2nnc3n2N=C(c2cccc([N+](=O)[O-])c2)CS3)cc1 | · | · | -5 | · | · | · | ·
SMILES | MC4R antagonist | MC4R ag barr | SMARCA2 activ | MPTP inh | ATG4B inh | SMARCA2 conf | GAL4-VP16 Luc
COc1ccc(C(=O)Nc2ccc3c(c2)OCCO3)cc1 | -3 | 0 | 8.0* | 0 | -4 | 5 | 10.0*
O=C(COC(=O)c1ccccc1)NC1CCCC1 | 3 | -2 | 10* | 0 | 2 | 4 | 2
NNC(=O)C(Cc1ccc(O)cc1)N1Cc2ccccc2C1=O (stereo unspecified) | 25 | 0 | -4 | -1 | 2 | · | ·
COc1ccc(-c2nnc(-c3ccccc3)o2)cc1OC | 22 | 1 | 8.4* | 0 | 0 | 6 | 12*
O=C(COc1ccc(F)cc1Br)N1CCc2ccccc21 | 2 | 6 | 12* | 4 | 0 | 6 | 14*
O=C(/C=C/c1ccc2c(c1)OCCO2)N1CCN(c2ccc(F)cc2)CC1 | 2 | -1 | 1 | 3 | -11 | · | ·
COCCN1Cc2cc(C(=O)OC)c3c(c2C1=O)c1cc(F)ccc1n3C(=O)c1ccccc1 | · | · | -4 | · | · | · | ·
O=C(NCc1ccco1)c1noc2c1CCCCC2 | 0 | 0 | 10* | -1 | 1 | 4 | 1
COC(=O)C1=COC(OC2OC(CO)C(O)C(O)C2O)C2C(C)CC(=O)C12 (stereo unspecified) | 3 | 0 | 0 | -2 | · | · | ·
CN(C)CCNc1ccc2ncn3c4ccc(O)cc4c(=O)c1c23 | -28 | -1 | 15* | -1 | -10 | 141* | 2
O=C(CSc1ccccc1F)Nc1ccc2c(c1)OCO2 | 8 | -1 | 11* | 0 | -1 | 6 | 5.7*
COc1cc2c[n+](C)c3c4ccccc4ccc3c2cc1OC | -5 | 1 | 11* | 1 | -12 | 42* | 1
COc1cccc(CSc2nc3ccncc3[nH]2)c1 | 15 | -3 | 9.3* | 1 | 31 | 6 | 7.0*
C[C@H]1C2CC(OC(=O)Nc3ccccc3C(F)(F)F)C(C2)[C@H]2CCCCN21 (stereo partly specified) | · | · | -2 | · | · | · | ·
CCn1c2ccccc2c2cc(C=NNC(=O)c3cc(-c4ccc(OC)cc4)n[nH]3)ccc21 | · | · | 4 | · | · | · | ·
Cc1ccc(C(=O)OCc2cc(=O)n3c(C)csc3n2)s1 | -3 | -2 | 8.8* | 0 | -8 | 8 | 1
c1ccc2c(c1)N=C(N1CCN(Cc3ccc4c(c3)OCO4)CC1)c1ccccc1S2 | · | · | -4 | · | · | · | ·
O=C(Nc1ncccn1)c1ccc([N+](=O)[O-])o1 | -7 | 0 | 15* | -2 | -8 | 10* | 1
COC(=O)C1=C(C)OC(N)=C(C#N)C1c1c(C)nn(-c2ccccc2)c1Cl (stereo unspecified) | 2 | -1 | 11* | 0 | -6 | -1 | 1
O=C1C(Sc2ccccc2)=C[C@@]2(O)CC[C@@H](O)[C@]1(Sc1ccccc1)[C@H]2O | · | · | 12* | -1 | · | 10* | 2
COC(=O)C1C(=O)c2c([nH]c(C(=O)OC3CCCC3)c2C)CC1C (stereo unspecified) | 1 | -2 | 8.2* | -4 | -8 | 7 | 8.4*
CC(C)C[C@H]1COc2cccc(F)c2S(=O)(=O)N1 | · | · | -2 | · | · | · | ·
Cc1ccc(C2=NN(S(C)(=O)=O)C(c3cccs3)C2)cc1 (stereo unspecified) | 9 | 0 | 4 | -8 | -2 | · | ·
CCCNC(=O)C[C@H]1CC[C@@H]2[C@H](COC[C@@H](O)CN2C(=O)c2ccccn2)O1 | · | · | -6 | 0 | · | · | ·

Bioassay records: PubChem BioAssay, several laboratories
